Results as given in ChEMBL document CHEMBL4689842, “EUbOPEN Chemogenomics Library wave 1” (2021).

System: HEK-293T
Test: Multiplex assay against HEK293T;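 for Population Tubulin-Different-Phenotype (%): share of the cells with healthy nuclei that show this phenotype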
Format: toxicity, cell-based
Conditions: human
Outline: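 Four dyes were applied at seeding to live cells: Hoechst33342, BioTracker Green Microtubule Cytoskeleton Dye, MitoTracker Red and Annexin V Alexa Fluor 680. Imaging after compound addition used a CQ1 microscope at 37°C and 5% CO2. CellPathfinder machine-learning gating then sorted cells into Hoechst high-intensity objects or normal cells, normal cells into healthy, pyknosed or fragmented nuclei, and pyknosed cells into mitotic or apoptotic, with tubulin, mitochondrial-mass and membrane-permeability phenotypes given as per cents of healthy-nucleus cells.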

[1] = 12 h, 1 µM, compound concentration 1 uM, replicate 1
[2] = 12 h, 1 µM, compound concentration 1 uM, replicate 2
[3] = 12 h, 10 µM, compound concentration 10 uM, replicate 1
[4] = 12 h, 10 µM, compound concentration 10 uM, replicate 2
[5] = 24 h, 1 µM, compound concentration 1 uM, replicate 1
[6] = 24 h, 1 µM, compound concentration 1 uM, replicate 2
[7] = 24 h, 10 µM, compound concentration 10 uM, replicate 1
[8] = 24 h, 10 µM, compound concentration 10 uM, replicate 2
[9] = 48 h, 1 µM, compound concentration 1 uM, replicate 1
[10] = 48 h, 1 µM, compound concentration 1 uM, replicate 2
[11] = 48 h, 10 µM, compound concentration 10 uM, replicate 1
[12] = 48 h, 10 µM, compound concentration 10 uM, replicate 2

CCOc1cc(N2CCC(O)CC2)ccc1Nc1ncc2c(n1)N(C1CCCC1)CCC(=O)N2C
Population Apoptotic (%) [1]: 17%
Population Fragmented Nuclei (%) [1]: 18%
Population Healthy Nuclei (%) [1]: 58%
Population Hoechst High Intensity Objects (%) [1]: 13%
Population Membrane Permeable-Phenotype (%) [1]: 3%
Population Mitochondria Different-Phenotype (%) [1]: 5%
Population Mitotic Cells (%) [1]: 82%
Population Normal (%) [1]: 86%
Population Pyknosed Nuclei (%) [1]: 22%
Population Tubulin-Different-Phenotype (%) [1]: 3%
Total Cell Count [1]: 614
Population Apoptotic (%) [2]: 4%
Population Fragmented Nuclei (%) [2]: 6%
Population Healthy Nuclei (%) [2]: 87%
Population Hoechst High Intensity Objects (%) [2]: 2%
Population Membrane Permeable-Phenotype (%) [2]: 1%
Population Mitochondria Different-Phenotype (%) [2]: 15%
Population Mitotic Cells (%) [2]: 95%
Population Normal (%) [2]: 97%
Population Pyknosed Nuclei (%) [2]: 5%
Population Tubulin-Different-Phenotype (%) [2]: 5%
Total Cell Count [2]: 1724
Population Apoptotic (%) [3]: 14%
Population Fragmented Nuclei (%) [3]: 18%
Population Healthy Nuclei (%) [3]: 62%
Population Hoechst High Intensity Objects (%) [3]: 13%
Population Membrane Permeable-Phenotype (%) [3]: 4%
Population Mitochondria Different-Phenotype (%) [3]: 5%
Population Mitotic Cells (%) [3]: 85%
Population Normal (%) [3]: 86%
Population Pyknosed Nuclei (%) [3]: 19%
Population Tubulin-Different-Phenotype (%) [3]: 4%
Total Cell Count [3]: 550
Population Apoptotic (%) [4]: 8%
Population Fragmented Nuclei (%) [4]: 9%
Population Healthy Nuclei (%) [4]: 86%
Population Hoechst High Intensity Objects (%) [4]: 1%
Population Membrane Permeable-Phenotype (%) [4]: 0%
Population Mitotic Cells (%) [4]: 92%
Population Normal (%) [4]: 98%
Population Pyknosed Nuclei (%) [4]: 4%
Population Tubulin-Different-Phenotype (%) [4]: 2%
Total Cell Count [4]: 1779
Population Apoptotic (%) [5]: 19%
Population Fragmented Nuclei (%) [5]: 16%
Population Healthy Nuclei (%) [5]: 73%
Population Hoechst High Intensity Objects (%) [5]: 7%
Population Membrane Permeable-Phenotype (%) [5]: 2%
Population Mitochondria Different-Phenotype (%) [5]: 4%
Population Mitotic Cells (%) [5]: 80%
Population Normal (%) [5]: 92%
Population Pyknosed Nuclei (%) [5]: 9%
Population Tubulin-Different-Phenotype (%) [5]: 3%
Total Cell Count [5]: 619
Population Apoptotic (%) [6]: 4%
Population Fragmented Nuclei (%) [6]: 26%
Population Healthy Nuclei (%) [6]: 72%
Population Hoechst High Intensity Objects (%) [6]: 3%
Population Membrane Permeable-Phenotype (%) [6]: 0%
Population Mitochondria Different-Phenotype (%) [6]: 3%
Population Mitotic Cells (%) [6]: 95%
Population Normal (%) [6]: 96%
Population Pyknosed Nuclei (%) [6]: 1%
Population Tubulin-Different-Phenotype (%) [6]: 1%
Total Cell Count [6]: 2649
Population Apoptotic (%) [7]: 19%
Population Fragmented Nuclei (%) [7]: 13%
Population Healthy Nuclei (%) [7]: 76%
Population Hoechst High Intensity Objects (%) [7]: 6%
Population Membrane Permeable-Phenotype (%) [7]: 8%
Population Mitochondria Different-Phenotype (%) [7]: 5%
Population Mitotic Cells (%) [7]: 80%
Population Normal (%) [7]: 93%
Population Pyknosed Nuclei (%) [7]: 9%
Population Tubulin-Different-Phenotype (%) [7]: 2%
Total Cell Count [7]: 597
Population Apoptotic (%) [8]: 0%
Population Fragmented Nuclei (%) [8]: 27%
Population Healthy Nuclei (%) [8]: 70%
Population Hoechst High Intensity Objects (%) [8]: 3%
Population Membrane Permeable-Phenotype (%) [8]: 2%
Population Mitochondria Different-Phenotype (%) [8]: 0%
Population Mitotic Cells (%) [8]: 100%
Population Normal (%) [8]: 96%
Population Pyknosed Nuclei (%) [8]: 1%
Total Cell Count [8]: 3112

Cl.Cl.Nc1ncnc2c1c(-c1cccc(OCc3ccccc3)c1)cn2[C@H]1C[C@@H](CN2CCC2)C1
Population Apoptotic (%) [1]: 69%
Population Fragmented Nuclei (%) [1]: 13%
Population Healthy Nuclei (%) [1]: 17%
Population Hoechst High Intensity Objects (%) [1]: 24%
Population Membrane Permeable-Phenotype (%) [1]: 5%
Population Mitochondria Different-Phenotype (%) [1]: 94%
Population Mitotic Cells (%) [1]: 30%
Population Normal (%) [1]: 75%
Population Pyknosed Nuclei (%) [1]: 68%
Population Tubulin-Different-Phenotype (%) [1]: 88%
Total Cell Count [1]: 270
Population Apoptotic (%) [2]: 56%
Population Fragmented Nuclei (%) [2]: 5%
Population Healthy Nuclei (%) [2]: 23%
Population Hoechst High Intensity Objects (%) [2]: 10%
Population Membrane Permeable-Phenotype (%) [2]: 2%
Population Mitochondria Different-Phenotype (%) [2]: 97%
Population Mitotic Cells (%) [2]: 43%
Population Normal (%) [2]: 89%
Population Pyknosed Nuclei (%) [2]: 71%
Population Tubulin-Different-Phenotype (%) [2]: 97%
Total Cell Count [2]: 199
Population Fragmented Nuclei (%) [3]: 18%
Population Healthy Nuclei (%) [3]: 12%
Population Hoechst High Intensity Objects (%) [3]: 20%
Population Membrane Permeable-Phenotype (%) [3]: 3%
Population Mitochondria Different-Phenotype (%) [3]: 100%
Population Normal (%) [3]: 79%
Population Pyknosed Nuclei (%) [3]: 69%
Population Tubulin-Different-Phenotype (%) [3]: 84%
Total Cell Count [3]: 264
Population Apoptotic (%) [4]: 95%
Population Fragmented Nuclei (%) [4]: 21%
Population Healthy Nuclei (%) [4]: 6%
Population Hoechst High Intensity Objects (%) [4]: 23%
Population Membrane Permeable-Phenotype (%) [4]: 9%
Population Mitochondria Different-Phenotype (%) [4]: 81%
Population Mitotic Cells (%) [4]: 4%
Population Normal (%) [4]: 77%
Population Pyknosed Nuclei (%) [4]: 71%
Population Tubulin-Different-Phenotype (%) [4]: 54%
Total Cell Count [4]: 213
Population Apoptotic (%) [5]: 70%
Population Fragmented Nuclei (%) [5]: 14%
Population Healthy Nuclei (%) [5]: 18%
Population Hoechst High Intensity Objects (%) [5]: 25%
Population Membrane Permeable-Phenotype (%) [5]: 0%
Population Mitochondria Different-Phenotype (%) [5]: 100%
Population Mitotic Cells (%) [5]: 29%
Population Normal (%) [5]: 75%
Population Pyknosed Nuclei (%) [5]: 67%
Total Cell Count [5]: 260
Population Apoptotic (%) [6]: 67%
Population Fragmented Nuclei (%) [6]: 7%
Population Healthy Nuclei (%) [6]: 43%
Population Hoechst High Intensity Objects (%) [6]: 5%
Population Membrane Permeable-Phenotype (%) [6]: 4%
Population Mitochondria Different-Phenotype (%) [6]: 93%
Population Mitotic Cells (%) [6]: 32%
Population Normal (%) [6]: 94%
Population Pyknosed Nuclei (%) [6]: 49%
Population Tubulin-Different-Phenotype (%) [6]: 91%
Total Cell Count [6]: 213
Population Apoptotic (%) [7]: 92%
Population Fragmented Nuclei (%) [7]: 17%
Population Healthy Nuclei (%) [7]: 9%
Population Hoechst High Intensity Objects (%) [7]: 22%
Population Membrane Permeable-Phenotype (%) [7]: 0%
Population Mitochondria Different-Phenotype (%) [7]: 100%
Population Mitotic Cells (%) [7]: 7%
Population Normal (%) [7]: 77%
Population Pyknosed Nuclei (%) [7]: 73%
Population Tubulin-Different-Phenotype (%) [7]: 80%
Total Cell Count [7]: 278
Population Apoptotic (%) [8]: 100%
Population Fragmented Nuclei (%) [8]: 23%
Population Healthy Nuclei (%) [8]: 11%
Population Hoechst High Intensity Objects (%) [8]: 26%
Population Membrane Permeable-Phenotype (%) [8]: 5%
Population Mitochondria Different-Phenotype (%) [8]: 89%
Population Mitotic Cells (%) [8]: 0%
Population Normal (%) [8]: 73%
Population Pyknosed Nuclei (%) [8]: 64%
Population Tubulin-Different-Phenotype (%) [8]: 68%
Total Cell Count [8]: 227
Population Apoptotic (%) [9]: 74%
Population Fragmented Nuclei (%) [9]: 20%
Population Healthy Nuclei (%) [9]: 21%
Population Hoechst High Intensity Objects (%) [9]: 30%
Population Membrane Permeable-Phenotype (%) [9]: 0%
Population Mitochondria Different-Phenotype (%) [9]: 97%
Population Mitotic Cells (%) [9]: 25%
Population Normal (%) [9]: 70%
Population Pyknosed Nuclei (%) [9]: 57%
Population Tubulin-Different-Phenotype (%) [9]: 78%
Total Cell Count [9]: 250
Population Apoptotic (%) [10]: 64%
Population Fragmented Nuclei (%) [10]: 6%
Population Healthy Nuclei (%) [10]: 71%
Population Hoechst High Intensity Objects (%) [10]: 11%
Population Membrane Permeable-Phenotype (%) [10]: 1%
Population Mitochondria Different-Phenotype (%) [10]: 87%
Population Mitotic Cells (%) [10]: 35%
Population Normal (%) [10]: 88%
Population Pyknosed Nuclei (%) [10]: 22%
Population Tubulin-Different-Phenotype (%) [10]: 93%
Total Cell Count [10]: 263
Population Apoptotic (%) [11]: 93%
Population Fragmented Nuclei (%) [11]: 25%
Population Healthy Nuclei (%) [11]: 1%
Population Hoechst High Intensity Objects (%) [11]: 19%
Population Membrane Permeable-Phenotype (%) [11]: 0%
Population Mitochondria Different-Phenotype (%) [11]: 100%
Population Mitotic Cells (%) [11]: 6%
Population Normal (%) [11]: 80%
Population Pyknosed Nuclei (%) [11]: 73%
Population Tubulin-Different-Phenotype (%) [11]: 33%
Total Cell Count [11]: 315
Population Apoptotic (%) [12]: 98%
Population Fragmented Nuclei (%) [12]: 34%
Population Healthy Nuclei (%) [12]: 17%
Population Hoechst High Intensity Objects (%) [12]: 12%
Population Mitotic Cells (%) [12]: 1%
Population Normal (%) [12]: 87%
Population Pyknosed Nuclei (%) [12]: 48%
Population Tubulin-Different-Phenotype (%) [12]: 88%
Total Cell Count [12]: 234
